A1 inh: inhibitors of the anti-apoptotic protein A1, read as caspase activation; caspase activation, % (no concentration beside the values); actives 0.066% (n = 330,000); MEF A1-2A-BIM cells, Caspase-Glo 3/7 luminescence, 3 h; percent of clofoctol response, vehicle zero;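 active = over half of replicate activation scores above 10%, or exactly half above 10 with the replicate mean above 10; inconclusive = replicate mean below 10 yet half the replicates above 10; inactive = over half of replicates below 10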
UPR XBP1 act: activators of adaptive arm of unfolded protein response (XBP1); actives 0.33% (n = 330,000); CHO-XBP1 luciferase reporter, IRE1-XBP1 UPR activation, luminescence; percent of tunicamycin response, DMSO as zero; AID 463104; activation, % at 20 µM;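 active = versus positive control, 20 µM dose yields 30% or more activation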;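 also: 100% = tunicamycin at 10 µg/mL and 0% = DMSO only wells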
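Assay system: IRE1-XBP1 luciferase reporter CHO line. Input: 1000 cells/well. Buffer or medium: F12 with 10% serum. Doses: 20 µM, 1% DMSO. Times: overnight seeding at 37 °C, 6 h compound treatment at 37 °C. Technique: Steady-Glo luciferase glow luminescence, 10 min after reagent addition.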
CHOP UPR activ: apoptotic UPR (CHOP) activation | CHO-CHOP luciferase reporter, luminescence; percent of tunicamycin response over DMSO baseline | activation, % at 10 µM | actives 0.34% (n = 330,000);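 active = at 10 µM dose, activation of 40% or more, normalized to positive control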;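 also: 100% = tunicamycin at 10 µg/mL and 0% = DMSO alone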
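Assay system: CHO cells with stable CHOP pathway luciferase reporter; Buffer or medium: F12 plus 10% serum; Times: 16-18 h cell attachment, then 6 h compound exposure, 37 °C; Signal: luciferase luminescence; Read-out basis: percent activation relative to tunicamycin control; Control set: tunicamycin high control, DMSO low control.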
CHOP inh: inhibitors of CHOP induction in ER stress response; inhibition, % at 10 µM; actives 3.8% (n = 220,000); AID 2732; CHO-K1 CHOP-promoter luciferase, tunicamycin-induced, 15-18 h;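 active = compounds that reduced the stress-induced luciferase reporter signal by more than about 70% of percent inhibition, limit read from the data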;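 also: 0% = tunicamycin plus vehicle and 100% = wells without tunicamycin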
Numbers without * were called inactive; ? = inconclusive; nt = no result shown; ! = not active in a repeat. This is one part of a sample in which hits are shown more often than they occur.

SMILES | A1 inh | UPR XBP1 act | CHOP UPR activ | CHOP inh
Cc1ccccc1Cn1nc(C)c(NC(=O)c2noc3c2CC(C(C)(C)C)CC3)c1C (stereo not drawn) | -0.5 | -1.8 | 0.6 | 31.7
CCCc1c(C)c2cc(C)ccc2[nH]c1=O | 0.8 | -2.5 | -2.7 | 8.4
CC1C(c2ccccc2)N(C)C(c2ccccc2)CC1(O)c1ccccc1 (stereo not drawn) | 0.3 | 5.0 | -1.4 | 85.1*
O=C(c1ccc([N+](=O)[O-])cc1)N1CCN(c2ncc(Br)cn2)CC1 | 0.2 | -5.6 | 0.8 | nt
COc1cc(/C=C(/C(=O)c2cccs2)c2nc3ccccc3[nH]2)ccc1O | 0.6 | -2.8 | 3.3 | -49.3
C[C@H](CO)N1C[C@H](C)[C@@H](CN(C)C(=O)Nc2ccc3c(c2)OCO3)Oc2c(NC(=O)Nc3ccccc3)cccc2C1=O | 0.9 | -3.2 | 2.3 | nt
N#Cc1nc(COc2ccc(Cl)cc2)oc1N1CCCCCC1 | -0.3 | -0.9 | 5.0 | 70.7*
Cc1ccccc1Cn1cc(NC(=O)c2noc3c2CC(C(C)(C)C)CC3)cn1 (stereo not drawn) | 0.8 | 2.1 | 0.7 | 85.6*
CNc1sc(C(=O)c2cccs2)c(N)c1-c1nc2ccccc2s1 | -1.1 | 0.7 | 6.8 | -11.3
CC(=O)c1c(C(C)=O)c(C)n(Cc2ccccc2)c1C | 0.3 | -4.9 | -2.5 | 15.3
O=C(Nc1ccc(S(=O)(=O)Nc2ccccc2)cc1)C1COc2ccccc2O1 (stereo not drawn) | 0.0 | -4.0 | 0.5 | 84.7*
COc1cc(NS(=O)(=O)c2ccc(NC(=S)NC(=O)/C=C/c3ccc(OC)c(OC)c3)cc2)ncn1 | 0.2 | -0.4 | 2.2 | 79.2*
COc1ccccc1-c1cc(SC)c(C#N)c(=O)o1 | 0.3 | -1.2 | 23.4 | 93.8*
Cc1cccc(CSc2ncnc3ccccc23)c1 | -1.1 | -1.0 | 2.5 | 73.3*
COc1ccccc1OCC(=O)NC1CCCc2ccccc21 (stereo not drawn) | 0.8 | 1.3 | 1.7 | nt
COC(=O)C1=C(C)NC(C)=C(C(=O)OC)C1c1ccc2ccccc2n1 | 0.5 | -2.0 | 0.6 | -4.7
Cc1ccc(C(=O)NCCc2nnc3ccc(SCC(=O)Nc4ccccc4F)nn23)cc1 | 0.1 | -0.3 | 1.1 | nt
Cc1ccccc1Nc1nnc(-c2ccc(C(=O)NCCO)cc2)c2ccccc12 | -1.1 | -4.8 | -0.9 | nt
O=C(O)c1ccc(OCCN2CCCC2=O)cc1 | 0.6 | -0.4 | -1.6 | nt
CN(Cc1cccc(Cl)c1Cl)CC(O)COc1ccccc1 (stereo not drawn) | 1.1 | -1.3 | 0.7 | nt
Cc1cc(Br)ccc1SCC(=O)OC/C(O)=C(\C#N)c1nc2ccccc2[nH]1 | 0.0 | -0.5 | 0.8 | 101.5*
CCCCCn1c2c(c(=N)c3ccccc31)CCC2 | -0.7 | 0.5 | -0.4 | -0.5
O=C(Nc1cccc(Cl)c1)c1ccc(F)c(S(=O)(=O)N2CCN(c3ccccn3)CC2)c1 | -0.3 | -0.9 | -1.4 | 74.2*
COc1ccc(/C=N/NC(=O)c2ccc(COc3ccccc3Cl)o2)c(OC)c1C | 2.5 | 6.8 | 12.0 | 86.8*
CN(C(=O)/C(N=Nc1cccc(C(F)(F)F)c1)=C(\O)C(F)(F)F)c1ccccc1 | 0.1 | 2.2 | -1.4 | 73.0*
SMILES | A1 inh | UPR XBP1 act | CHOP UPR activ | CHOP inh
Cc1ccc(NC(=O)COC(=O)C2=NN(c3ccccc3)C(=O)CC2)c(Br)c1 | -0.1 | -0.8 | 0.5 | nt
CCc1ccccc1NC1c2ccccc2C(=O)N1Cc1ccco1 (stereo not drawn) | 0.0 | 0.4 | 2.1 | 74.7*
Cc1noc(C)c1COc1ccccc1C(=O)N1CCN(c2cccc(C(F)(F)F)c2)CC1 | 1.1 | -1.4 | -2.0 | nt
CCN(CCCNC(=O)CCc1nc(-c2ccc(C)cc2)no1)c1cccc(C)c1 | -0.5 | -0.9 | -0.9 | 71.5*
CN(C(=O)c1cc2nc(-c3ccco3)cc(C(F)(F)F)n2n1)C1CCCCC1 | -0.4 | 2.6 | -0.9 | 92.8*
O=S(=O)(c1ccc(S(=O)(=O)N2CCN(C/C=C/c3ccccc3)CC2)cc1)N1CCCC1 | 0.9 | -1.5 | -2.9 | 87.3*
NCCS(=O)O | nt | nt | nt | 18.0
Cc1ccc(-c2nc(CSCC(=O)N3CCOCC3)c(C)o2)cc1 | 0.2 | 0.0 | 1.0 | 8.0
Cc1ccc(NC(=O)c2cc(S(=O)(=O)NCCc3ccccc3)ccc2F)cc1Cl | 0.2 | -1.4 | 0.3 | 84.2*
O=C1Nc2ccc(Br)cc2/C1=C/C1CC=CCC1 (stereo not drawn) | 0.7 | -2.1 | 2.3 | 94.8*
N#Cc1nc(COc2ccc(Br)cc2)oc1N1CCN(Cc2ccccc2)CC1 | nt | nt | nt | 73.5*
O=[N+]([O-])c1cc(C(F)(F)F)ccc1NCCNC(=S)Nc1ccc(Cl)cc1 | -0.8 | 5.9 | 2.4 | 86.1*
COC(=O)c1cc(Cl)c(NC(=O)/C=C/c2ccc(Cl)cc2Cl)cc1OC | 0.7 | -2.4 | 0.0 | 83.7*
COc1ccc(C)cc1NCC(=O)Nc1ccc(C(C)(C)C)cc1 | -0.2 | 4.5 | 0.6 | 70.3*
Cc1cccc(COCC(CC(C)C)N2CCN(C(=O)c3ccc(C(C)(C)C)cc3)CCC2=O)c1 (stereo not drawn) | -0.2 | 2.2 | 2.0 | 71.1*
CCCCN(Cc1ccco1)C(=O)c1cc2c(=O)[nH]c3ccc(C)cc3c2s1 | -0.3 | 3.8 | -1.9 | 72.7*
Cc1ccc(S(=O)(=O)NCCC(=O)N2CCN(c3ccccc3)CC2)cc1C | nt | -1.9 | -0.4 | nt
COc1ccc(S(=O)(=O)N2CCN(C(c3ccccc3)c3ccccc3)CC2)cc1NC(C)=O | 0.6 | 0.1 | 1.1 | nt
CC(C)[C@H](NC(=O)c1ccccc1)C(=O)OCC(=O)c1ccc2c(c1)NC(=O)CO2 | -0.7 | -3.8 | 2.7 | 22.7
CCC(C)Sc1nc2c(cnn2-c2ccccc2)c(=O)[nH]1 (stereo not drawn) | -1.0 | 7.5 | -0.8 | 77.7*
Cc1ccc(OCc2nc(C#N)c(N3CCCCC3)o2)cc1 | 0.6 | -0.7 | 1.2 | 18.6
CCOC(=O)C1=C(C)Nc2nnnn2C1c1ccccc1Cl (stereo not drawn) | 0.1 | 0.4 | 0.3 | -6.4
Cc1ccc(OC(=O)CCNC(=O)c2ccccc2Cl)c(Br)c1 | 0.1 | 0.8 | -1.1 | nt
C(=N\Nc1ccc2ccccc2n1)/c1ccc2c(c1)OCCO2 | -7.1 | -10.4 | -8.5 | 75.1*
C/C(=N\OCC(=O)OCC(=O)N(Cc1ccccc1)C(C)(C)C)c1ccc2c(c1)OCO2 | -0.2 | -1.5 | -0.2 | nt
SMILES | A1 inh | UPR XBP1 act | CHOP UPR activ | CHOP inh
O=C(c1cc2c(s1)-c1ccccc1OC2)N1CCN(c2ccccc2)CC1 | -0.4 | -1.6 | 1.4 | 83.0*
CC1CCCN(S(=O)(=O)c2ccc(C(=O)Nc3nnc(-c4ccccn4)o3)cc2)C1 (stereo not drawn) | 1.0 | -0.6 | -2.9 | 5.5
O=c1c([N+](=O)[O-])cccn1Cc1cccc(Br)c1 | -0.2 | -3.9 | 0.5 | nt
CCOC(=O)c1c(C)[nH]c(C(=O)CSc2ccc(Cl)cc2)c1C | 1.5 | -0.6 | 2.9 | 70.2*
COCCNC(=O)c1cnn2c1NC(c1ccco1)CC2C(F)(F)F (stereo not drawn) | 0.0 | -2.3 | -2.1 | -4.2
Oc1ccc(/C=N/n2c3ccccc3c3ccccc32)cc1 | -0.1 | -2.7 | 1.1 | 91.0*
Cc1c(C=O)c(C=O)c(C)n1Cc1ccccc1 | 9.3* | -5.2 | 3.7 | 25.6
Cc1cc(-c2nnc(CCC(=O)N3CCN(Cc4cccc(F)c4)CC3)o2)c(C)o1 | -0.6 | -0.5 | 4.0 | -3.2
Cc1ccccc1CSc1nc(-c2ccccc2)cc(=O)[nH]1 | 0.0 | -1.8 | 0.5 | 87.2*
O=[N+]([O-])c1ccccc1-c1ccc(/C=N/n2cnnc2)o1 | 0.3 | 2.5 | 0.3 | 17.1

Bioassay records as filed in PubChem BioAssay.
